Test results: PubChem BioAssay
Active and inactive are the calls of the source.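 The calls were made as follows, unless noted: active = inhibition at or above 50% at 10 µM; inactive = inhibition below 50%.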

Key:
[1] = inhibitors of TNFa-induced NFkB p65 translocation, primary screen, imaging, HUVEC, MLSMR starter and 10KST1 sets (AID 438;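 active = inhibition above 20% together with a positive visual image hit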;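 also: compound added about 3h40 before a 20 min TNFalpha stimulation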;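 as to inhibition: signal is the nuclear over cytoplasmic p65 intensity ratio per well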); conditions: HUVEC TNFa-induced p65 nuclear translocation; cell count: measured here: nuclei count (cytotoxicity indicator), at 2.08 µM; inhibition: at 2 µM, stronger effect = higher value, 0% TNFa-plus-vehicle, 100% no-TNFa wells
[2] = reduction of polyQ htt aggregates in cells – imaging, exon1htt(103Q)mCFP cells, high-content imaging, primary screen (AID 483;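 active = visual image review flags a hit and inhibition of aggregation exceeds 20%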;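 also: compound exposure lasted 3 days before fixation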;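 as to nuclei count: percent of the per-plate median nuclei count of sample wells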); conditions: exon1htt(103Q)mCFP cell line, aggregate imaging, at 2 µM; inhibition of aggregation: stronger effect = higher value; nuclei count: measured here: cell count, toxicity
[3] = endothelial E-selectin expression blockers – imaging, HUVEC, immunofluorescence, MLSMR starter and 10KST1 sets, primary screen (AID 487;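 active = visually confirmed hit in the image check and inhibition above 20%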;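 as to inhibition: signal is fraction of cell area covered by stained E-selectin grains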;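 as to nuclei count: 100% = median nuclei count of all wells on the same plate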); conditions: HUVEC TNFalpha-induced E-selectin immunofluorescence imaging, at 2 µM; inhibition: stronger effect = higher value; nuclei count: measured here: cell number, toxicity
[4] = target: Voltage-gated potassium channel subunit beta-2 (Rattus norvegicus) (UniProt P62483); test: inhibitors of rat Kvbeta2 reductase activity – biochemical, NADPH fluorescence, primary screen (AID 622;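 active = fluorescence slope higher than the sample average by over 3 SD, cut at about -0.22 in these data, passing the limit was not always enough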;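 also: slope of raw intensity against log time taken from 70 to 1610 s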); conditions: recombinant KvBeta, 4-cyanobenzaldehyde reduction, at 10 µM, stronger effect = higher value
Sequence of Voltage-gated potassium channel subunit beta-2 (Rattus norvegicus) (P62483 whole entry, looked up): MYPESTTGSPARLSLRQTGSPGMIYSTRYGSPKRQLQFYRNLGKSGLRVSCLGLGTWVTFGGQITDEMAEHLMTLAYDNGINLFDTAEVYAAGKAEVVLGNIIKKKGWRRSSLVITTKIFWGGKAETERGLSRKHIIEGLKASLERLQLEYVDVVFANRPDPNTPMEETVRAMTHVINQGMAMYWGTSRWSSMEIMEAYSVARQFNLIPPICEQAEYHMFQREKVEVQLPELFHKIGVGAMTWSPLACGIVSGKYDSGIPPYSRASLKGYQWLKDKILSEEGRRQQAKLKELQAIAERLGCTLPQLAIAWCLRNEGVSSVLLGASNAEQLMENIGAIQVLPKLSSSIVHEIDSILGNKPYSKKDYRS

[5] = target: Voltage-gated potassium channel subunit beta-2 (Rattus norvegicus) (UniProt P62483); test: enhancers of rat Kvbeta2 NADPH turnover – biochemical, NADPH fluorescence, primary screen (AID 623;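 active = NADPH fluorescence slope more negative than the mean of all samples by about 3 SD, 99.7% confidence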;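 also: fluorescence intensity change per second fitted from 20 to 320 s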); conditions: Recombinant KvBeta, NADPH fluorescence decrease slope, 10 min; at 10 µM; stronger effect = lower value
[6] = target: Muscarinic acetylcholine receptor M4 (Homo sapiens) (UniProt P08173); test: M4-linked GIRK flux change, two-sided – cell-based, HEK293 M4/GIRK, thallium flux, BTC-AM, M4 allosteric agonist project, primary screen (AID 625;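 active = fluorescence slope after compound addition differing from the mean of all tested samples at 99.7% confidence, mostly higher but some lower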;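 also: thallium influx through GIRK channels coupled to M4 in HEK293 cells with BTC-AM dye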); conditions: at 10 µM, actives lie on both sides
Sequence of Muscarinic acetylcholine receptor M4 (Homo sapiens) (P08173 whole entry, looked up): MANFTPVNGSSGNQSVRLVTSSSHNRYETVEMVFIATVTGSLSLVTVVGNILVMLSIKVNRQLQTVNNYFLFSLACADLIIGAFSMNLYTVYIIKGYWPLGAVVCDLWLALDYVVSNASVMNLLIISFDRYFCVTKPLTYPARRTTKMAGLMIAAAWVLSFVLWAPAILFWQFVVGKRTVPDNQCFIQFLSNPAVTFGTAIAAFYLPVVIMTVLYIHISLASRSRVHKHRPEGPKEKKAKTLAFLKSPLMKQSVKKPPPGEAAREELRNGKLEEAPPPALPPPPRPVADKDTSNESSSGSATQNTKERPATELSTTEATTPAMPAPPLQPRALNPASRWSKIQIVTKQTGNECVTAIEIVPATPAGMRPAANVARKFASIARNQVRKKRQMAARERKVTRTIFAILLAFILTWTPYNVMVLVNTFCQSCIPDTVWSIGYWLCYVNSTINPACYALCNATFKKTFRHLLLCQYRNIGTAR
Outline: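 Assay system: HEK293 cells with M4 receptor and GIRK channels / Controls: carbachol and DMSO controls / Schedule: 1 h dye loading, 2 min kinetic read / Technique: kinetic fluorescence with BTC-AM dye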

[7] = blockers of RIG-like receptor reporter activation – cell-based, Sendai virus stimulus, luciferase, 10K MLSCN set, TLR/RLR signaling modifier project, primary screen (AID 602276); conditions: HEK293 RL24 IRF3 luciferase reporter, at 10 µM, stronger effect = higher value;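 also: firefly luciferase from ISG56 promoter only with Renilla not read in this screen; 0% = Sendai virus plus DMSO and 100% = medium plus DMSO without virus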
[8] = TLR3 IRF3 reporter activation blockers – cell-based, poly I:C stimulus, luciferase, 10K MLSCN set, primary screen (AID 602277;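 active = inhibition of the reporter signal at or above 50%; inactive = inhibition below 50%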); conditions: HEK293-TLR3 RL24 IRF3 luciferase reporter, at 10 µM, stronger effect = higher value

| SMILES | cell count [1] | inhibition [1] | inhibition of aggregation [2] | nuclei count [2] | inhibition [3] | nuclei count [3] | fluorescence slope [4] | NADPH fluorescence slope [5] | fluorescence slope [6] | inhibition [7] | inhibition [8] |
| --- | --- | --- | --- | --- | --- | --- | --- | --- | --- | --- | --- |
| COC(=O)c1nn(-c2ccc(-c3ccccc3)cc2)cc1O | 281 | 6% (inactive) | 14.9% (inactive) | 99.2% | 9.1% (inactive) | 111% | -0.493 (inactive) | -1.1e-05 (inactive) | 0.00465 (inactive) | 6.22% (inactive) | 7.64% (inactive) |
| O=C(/C=N/O)Nc1cccnc1 | 351 | -10.2% (inactive) | 17.5% (inactive) | 86% | 57.2% (inactive) | 98.5% | -0.552 (inactive) | -2.2e-05 (inactive) | 0.00502 (inactive) | 21.9% (inactive) | 26.5% (inactive) |
| Cc1cc(C(=O)N2CCN(C(c3ccccc3)c3ccccc3)CC2)no1 | 303 | -17.6% (inactive) | 32.7% (inactive) | 73.4% | -17.5% (inactive) | 84.1% | -0.433 (inactive) | -5.3e-05 (inactive) | 0.00719 (inactive) | 14.8% (inactive) | 12.2% (inactive) |
| Cc1cnn(C(=S)NCc2ccco2)c1 | 465 | -13.6% (inactive) | 17.2% (inactive) | 94.5% | -15.2% (inactive) | 99.9% | -0.49 (inactive) | -3.2e-05 (inactive) | 0.0043 (inactive) | 6.4% (inactive) | 1.55% (inactive) |
| CC(C)Cn1cc(C(=O)NCC2CCCO2)c2c3ccccc3n(C)c2c1=O (centres undefined) | 267 | 11.4% (inactive) | 3.2% (inactive) | 79.8% | -24.4% (inactive) | 107% | -0.523 (inactive) | -3.1e-05 (inactive) | 0.00592 (inactive) | 13.7% (inactive) | 18.7% (inactive) |
| CC1Cc2ccccc2N1C(=O)Cc1cccs1 (centres undefined) | 275 | -3.1% (inactive) | 33.8% (inactive) | 74.7% | 18.4% (inactive) | 93.7% | -0.504 (inactive) | -3.6e-05 (inactive) | 0.00407 (inactive) | 7.14% (inactive) | -1.13% (inactive) |
| CCn1c(SCC(N)=O)nc2c1c(=O)n(C)c(=O)n2C | 226 | 4.9% (inactive) | 20.7% (inactive) | 80.1% | -57.2% (inactive) | 152% | -0.422 (inactive) | 2.5e-05 (inactive) | 0.00578 (inactive) | 17.5% (inactive) | 21.1% (inactive) |
| CCN(CC)CCNC(=O)C1CCN(S(=O)(=O)N2CCCCC2)CC1 | 634 | 2.6% (inactive) | -30.2% (inactive) | 48.9% | -41.5% (inactive) | 109% | -0.412 (inactive) | 2.2e-05 (inactive) | 0.00434 (inactive) | 11.3% (inactive) | 15.8% (inactive) |
| Cc1[nH]c(=O)[nH]c(=O)c1S(=O)(=O)N1CCN(c2cccc(Cl)c2)CC1 | 799 | 4.2% (inactive) | -23.7% (inactive) | 104% | -160% (inactive) | 126% | -0.567 (inactive) | -1.8e-05 (inactive) | 0.0059 (inactive) | -13.2% (inactive) | -11.6% (inactive) |
| CS(=O)(=O)Nc1ccc(S(=O)(=O)Nc2nccs2)cc1 | 418 | 5.4% (inactive) | -6.9% (inactive) | 112% | -42.5% (inactive) | 87.9% | -0.399 (inactive) | 7.8e-05 (inactive) | 0.00758 (inactive) | 9.08% (inactive) | 14.5% (inactive) |
| CCOC(=O)COc1ccc(S(=O)(=O)Nc2ccc3c(c2)OCO3)cc1 | 408 | 9.5% (inactive) | 3.4% (inactive) | 98.2% | -137% (inactive) | 115% | -0.588 (inactive) | -0.000101 (inactive) | 0.00399 (inactive) | 12.4% (inactive) | 19.9% (inactive) |
| CC(c1ccccc1)N1C(=O)c2ccc(C(=O)NCc3ccco3)cc2C1=O (centres undefined) | 710 | 6.3% (inactive) | -0.8% (inactive) | 107% | 23.2% (inactive) | 93.8% | -0.46 (inactive) | -2.6e-05 (inactive) | 0.00569 (inactive) | -11.4% (inactive) | 51.6% (active) |
| O=C1CC(c2ccco2)CC(O)=C1C=NCC1NCCc2ccccc21 (centres undefined) | 330 | -2.8% (inactive) | 5.8% (inactive) | 94.2% | -123% (inactive) | 125% | -0.511 (inactive) | 2.1e-05 (inactive) | 0.00572 (inactive) | 17.9% (inactive) | 27.2% (inactive) |
| S=c1nc(C2CC2)[nH]c2ccccc12 | 469 | 0.8% (inactive) | -8.3% (inactive) | 106% | -99% (inactive) | 118% | -0.49 (inactive) | -4.4e-05 (inactive) | 0.0139 (active) | 19% (inactive) | 20.9% (inactive) |
| Cc1ccc(S(=O)(=O)N2CCC(C(=O)N[C@@H](Cc3ccccc3)C(=O)O)CC2)cc1 | 332 | -14.4% (inactive) | 11.7% (inactive) | 99.8% | 41.9% (inactive) | 97.6% | -0.563 (inactive) | -4.9e-05 (inactive) | 0.00616 (inactive) | -10.7% (inactive) | -5.08% (inactive) |
| CCCCn1nnnc1SCC(=O)N1CCN(C(=O)c2ccco2)CC1 | 247 | 2.6% (inactive) | 22.3% (inactive) | 72.2% | 15.1% (inactive) | 83.9% | -0.463 (inactive) | -3e-05 (inactive) | 0.00637 (inactive) | 7.65% (inactive) | 15.6% (inactive) |
| CN(C)S(=O)(=O)c1ccc(C(=O)Nc2ccccc2C(=O)O)cc1 | 487 | -8.9% (inactive) | 13.1% (inactive) | 83% | -1.2% (inactive) | 78% | -0.52 (inactive) | -3.3e-05 (inactive) | 0.00545 (inactive) | 2.15% (inactive) | 46.7% (inactive) |
| COc1cc(C(=O)Nc2ccc3c(c2)C(=O)N(CCC(=O)O)C3=O)cc(OC)c1OC | 469 | 2% (inactive) | 4.8% (inactive) | 89.5% | -37.8% (inactive) | 87.3% | -0.488 (inactive) | -4.2e-05 (inactive) | 0.00491 (inactive) | 12.6% (inactive) | 18% (inactive) |
| Cc1ccc(C)c(C(=O)NC2CC(C)(C)NC(C)(C)C2)c1 | 690 | 0.8% (inactive) | 14% (inactive) | 94% | -8.2% (inactive) | 96% | -0.578 (inactive) | -5.3e-05 (inactive) | 0.00855 (inactive) | -2.48% (inactive) | 9.21% (inactive) |
